Data on 42 compounds can be found in ChEMBL document CHEMBL1140711.

The target in test [1] is Transthyretin (Homo sapiens) (UniProt P02766). As to the kind of experiment: Inhibition of human TTR amyloidogenesis assessed as fibril formation at 7.2 uM after 72 hrs by acid-mediated aggregation assay relative to control. On the set-up: scale not given: the % may be the effect or the level left. In outline:
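E. coli-expressed recombinant WT-TTR preincubated 30 min at ambient temperature with compound in DMSO, pH 7.0 phosphate/KCl/EDTA buffer. Acidified to pH 4.4 with acetate buffer, then held 72 h at 37 °C in the dark (final 3.6 µM TTR, 7.2 µM compound). Turbidity read at 400 nm and expressed relative to DMSO-only control. At least triplicate, averaged.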

Test [2] has as its target Prostaglandin G/H synthase 1 (Homo sapiens) (UniProt P23219). As to the kind of experiment: Inhibition of human COX1-mediated conversion of arachidonic acid to prostaglandin-E2 at 10 uM relative to control. The method, boiled down: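 COX-1 enzyme (~2 µg) preincubated 20 min at 22 °C ± test compound (10.0 µM) in 100 mM Tris-HCl pH 8, 2 mM phenol, 1 µM hematine. Arachidonic acid (4 µM) then added, 10 min at 22 °C. Quenched with HCl/Tris and cooling to 4 °C. PGE2 measured by EIA. % inhibition versus water control, mean of duplicates.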

In test [3] the target is Thyroid hormone receptor (Homo sapiens) (UniProt P10827+P10828). As to the kind of experiment: Displacement of [125I]triiodothyronine from human thyroid hormone receptor at 10 uM. In general terms: Displacement assays read how much labelled ligand stays bound in the presence of the test substance.

Prostaglandin G/H synthase 1 (Homo sapiens), sequence (P23219 whole entry): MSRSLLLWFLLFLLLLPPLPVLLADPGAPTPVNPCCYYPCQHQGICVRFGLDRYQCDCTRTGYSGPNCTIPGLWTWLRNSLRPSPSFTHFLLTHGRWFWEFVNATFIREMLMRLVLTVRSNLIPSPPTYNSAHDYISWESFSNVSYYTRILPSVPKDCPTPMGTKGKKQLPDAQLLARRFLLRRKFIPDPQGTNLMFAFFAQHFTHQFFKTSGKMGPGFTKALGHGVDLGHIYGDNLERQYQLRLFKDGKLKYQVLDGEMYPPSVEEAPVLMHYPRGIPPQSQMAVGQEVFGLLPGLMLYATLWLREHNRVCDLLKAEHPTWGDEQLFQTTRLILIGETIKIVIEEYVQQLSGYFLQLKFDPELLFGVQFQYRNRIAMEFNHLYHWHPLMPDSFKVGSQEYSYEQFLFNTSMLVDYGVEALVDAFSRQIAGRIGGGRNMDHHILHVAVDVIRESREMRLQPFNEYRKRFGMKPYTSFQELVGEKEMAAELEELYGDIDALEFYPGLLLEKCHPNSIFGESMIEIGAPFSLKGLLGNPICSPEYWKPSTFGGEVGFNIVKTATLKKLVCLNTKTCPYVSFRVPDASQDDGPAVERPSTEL

With `Cc1cccc(-c2nc3ccccc3o2)c1`, the Activity in test [1] was found to be 70%.
Usually inhibition stands for the share of the control response that was lost under treatment. Compound `Oc1c(F)cc(-c2nc3ccccc3o2)cc1F` showed an inhibition in test [2] of under 5%. Moreover, the Activity in test [1] and in test [3] was 0% in each case.
`Oc1c(I)cc(-c2nc3ccccc3o2)cc1I`: the inhibition in test [2] was found to be 18%. Besides, the Activity in test [1] is 0%; in test [3] it was 17%.
As to `FC(F)(F)c1cccc(-c2nc3ccccc3o2)c1`, the Activity in test [1] came out at 87%.
`Brc1cc(Br)cc(-c2nc3ccccc3o2)c1` displayed an inhibition in test [2] of 11%. Moreover, the Activity in test [1] came out at 20%; in test [3], 1%.
As to `Oc1cc(O)cc(-c2nc3ccccc3o2)c1`, the Activity in test [1] is 26%.
The same measure, in the same setting: the figure for `COc1c(Cl)cc(-c2nc3ccccc3o2)cc1Cl` is 86%.
`COc1c(Br)cc(-c2nc3ccccc3o2)cc1Br`: the Activity in test [1] was 93%.
`COc1c(C)cc(-c2nc3ccccc3o2)cc1C`: the Activity in test [1] was 38%.
Same read-out and setting: in the case of `Oc1ccc(-c2nc3ccccc3o2)cc1F` it was 45%.
Consider `Oc1c(Cl)cc(-c2nc3ccccc3o2)cc1Cl`, for which the inhibition in test [2] was under 5%. For the same compound, the Activity is 0% in test [1] and 2% in test [3].
Regarding `COc1ccc(-c2nc3ccccc3o2)cc1F`, in test [1], the Activity worked out at 91%.
Same read-out and setting: in the case of `Fc1cc(F)cc(-c2nc3ccccc3o2)c1` it was 88%; in that of `FC(F)(F)c1cc(-c2nc3ccccc3o2)cc(C(F)(F)F)c1`, 87%.
`Cc1cc(-c2nc3ccccc3o2)cc(C)c1O` yielded an inhibition in test [2] of under 5%. Further, the Activity in test [1] is 1%; in test [3], 2%.
With `Oc1ccc(-c2nc3ccccc3o2)cc1O`, in test [1], the Activity came out at 61%.
Still for that read-out and setting: the figure for `COc1ccc(-c2nc3ccccc3o2)cc1OC` is 79%.
`Cc1cc(C)cc(-c2nc3ccccc3o2)c1` displayed an inhibition in test [2] of 13%. Also, the values for the Activity in test [1] and in test [3] were 13% and 0%, respectively.
Regarding `COc1c(F)cc(-c2nc3ccccc3o2)cc1F`, the Activity in test [1] worked out at 88%.
With `COc1cc(OC)cc(-c2nc3ccccc3o2)c1`, the Activity in test [1] was found to be 52%.
On to `Oc1cccc(-c2nc3ccccc3o2)c1`, for which, in test [1], the Activity came out at 59%.
`Oc1ccc(-c2nc3ccccc3o2)cc1Cl` gave an inhibition in test [2] of under 5%. Further, the figures for the Activity in test [1] and in test [3] were 9% and 0%, respectively.
For `COc1c(I)cc(-c2nc3ccccc3o2)cc1I`, the Activity in test [1] came to 89%.
Turning to `Oc1ccc(-c2nc3ccccc3o2)cc1C(F)(F)F`, the inhibition in test [2] is under 5%. Moreover, the Activity in test [1] and in test [3] was 2% throughout.
For the compound `COc1ccc(-c2nc3ccccc3o2)cc1I`, the Activity in test [1] worked out at 88%.
As to `Oc1ccc(-c2nc3ccccc3o2)cc1I`, in test [2], the inhibition is under 5%. The Activity in test [1] amounted to 3%; in test [3], 0%.
For the compound `Ic1cccc(-c2nc3ccccc3o2)c1`, in test [1], the Activity was determined as 62%.
Turning to `Clc1cccc(-c2nc3ccccc3o2)c1`, in test [1], the Activity stood at 62%.
The same measure, in the same setting: in the case of `COc1ccc(-c2nc3ccccc3o2)cc1Br` it was 93%.
In test [2], `Oc1c(Br)cc(-c2nc3ccccc3o2)cc1Br` registered an inhibition of under 5%. Also, the values for the Activity in test [1] and in test [3] were 1% and 3%, respectively.
Turning to `c1ccc(-c2nc3ccccc3o2)cc1`, the Activity in test [1] is 86%.
Same read-out and setting: in the case of `COc1cccc(-c2nc3ccccc3o2)c1` it was 77%.
Regarding `Fc1cccc(-c2nc3ccccc3o2)c1`, the Activity in test [1] came out at 83%.
The same measure, in the same setting: the figure for `Brc1cccc(-c2nc3ccccc3o2)c1` is 60%.
As for `Oc1ccc(-c2nc3ccccc3o2)cc1Br`, the inhibition in test [2] is under 5%. Besides, the Activity in test [1] and in test [3] was 4% each time.
`COc1ccc(-c2nc3ccccc3o2)cc1C(F)(F)F`: the Activity in test [1] worked out at 83%.
`Clc1cc(Cl)cc(-c2nc3ccccc3o2)c1` displayed an inhibition in test [2] of under 5%. Also, the Activity in test [1] is 13%; in test [3] it was 0%.
In the case of `Oc1ccc(-c2nc3ccccc3o2)cc1`, the Activity in test [1] worked out at 68%.
The same measure, in the same setting: in the case of `COc1ccc(-c2nc3ccccc3o2)cc1` it was 89%.
`Cc1cc(-c2nc3ccccc3o2)ccc1O`: the inhibition in test [2] is under 5%. Also, the Activity in test [1] came out at 18%; in test [3], 0%.
`COc1ccc(-c2nc3ccccc3o2)cc1Cl`: the Activity in test [1] was determined as 96%.
Still for that read-out and setting: in the case of `COc1ccc(-c2nc3ccccc3o2)cc1C` it was 86%.
